Screening results deposited in PubChem by several laboratories.
PMI act: activators of human PMI, primary screen, biochemical, fluorescence intensity, near-Km mannose 6-phosphate; Mannose-6-phosphate isomerase (Homo sapiens), P34949; purified human PMI, coupled resazurin fluorescence, 20 min; active compounds read high; 1 = vehicle control, 0 substrate-free wells; activation factor at 20 µM; 0.005% of 190,000 active;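 active = activation factor of 2 or more at 20 µM, relative to plate controls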
PMI act hi M6P: human PMI activators, high substrate, primary screen, biochemical, fluorescence intensity, near-saturating mannose 6-phosphate; Mannose-6-phosphate isomerase (Homo sapiens), P34949; coupled PMI enzyme assay, resazurin fluorescence, 20 min; active compounds read high; 1 = untreated enzyme, 0 = substrate-free blank; activation factor at 20 µM; 0.34% of 190,000 active; AID 1216, 2008;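 active = activation factor of 2 or more at 20 µM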
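Material: human phosphomannose isomerase with PGI, G6PDH, diaphorase coupling enzymes. Quantity: 15 ng/mL PMI. Medium: HEPES pH 7.4 buffer with MgCl2 and Tween-20. Reagent: Near-saturating mannose-6-phosphate, 1.0 mM. Compound: 20 µM single dose. Times: enzyme reaction with compound 20 min at room temperature. Detection: resorufin fluorescence at Ex 544/Em 590 nm.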
Rad51 HR inh: human RAD51 strand exchange inhibitors, primary screen, biochemical, fluorescence | AID 1385, 2008 | DNA repair protein RAD51 homolog 1 (Homo sapiens), Q06609 | hRad51 DNA strand exchange, fluorescence dequenching | inhibition, % at 10 µM | 0.085% of 200,000 active;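 active = inhibition above 40% at the single screening dose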;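 note: 0% = DMSO control wells and 100% = blanks with heterologous ssDNA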
Target sequence (Q06609 whole entry, looked up): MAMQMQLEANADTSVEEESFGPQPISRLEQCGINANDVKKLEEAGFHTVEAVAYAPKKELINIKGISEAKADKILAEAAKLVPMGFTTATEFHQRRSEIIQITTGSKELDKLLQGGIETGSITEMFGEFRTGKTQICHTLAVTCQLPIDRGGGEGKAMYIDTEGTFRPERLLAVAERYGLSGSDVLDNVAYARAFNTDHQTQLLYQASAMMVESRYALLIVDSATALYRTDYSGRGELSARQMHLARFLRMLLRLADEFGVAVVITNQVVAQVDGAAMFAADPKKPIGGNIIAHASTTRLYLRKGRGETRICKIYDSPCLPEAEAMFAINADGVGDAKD
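Material: Human Rad51 nucleoprotein filaments preassembled on unlabelled ssDNA | Also added: Labelled 47-mer dsDNA for strand exchange | Dosing: Single dose, 10 µM final compound | Schedule: 30-min compound preincubation and 15-min exchange, both room temperature | Technique: Fluorescence dequenching at 485/520 nm | Measure: Percent inhibition relative to plate controls and blanks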
Calpain2 inh: inhibitors of pig calpain II, primary screen, biochemical, fluorogenic peptide substrate, 1536-well; purified calpain II, 30 min; inhibition, % at 16 µM; 0.37% of 220,000 active; AID 1236, 2008;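 active = inhibition above about 50%, limit read from the data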
HMGR II inh: inhibitors of E. faecalis class II HMGR, primary screen, biochemical, Enterococcus faecalis; HMG-CoA reductase (Enterococcus faecalis, mvaE); purified E. faecalis HMGR, NADPH absorbance 340 nm kinetic; inhibition, % at 10 µM; 0.41% of 190,000 active; AID 1066, 2008;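 active = inhibition above a set limit, the median over all tested compounds plus 3 SD, cut at about 9.5% in these data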;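 note: enzyme runs in reverse so mevalonate oxidation gives rising NADPH absorbance; 0% = complete reaction with DMSO and 100% = background rate lacking mevalonate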
Active calls of the source: *. Only some compounds are listed: those with a hit (about 1.1% of all), similar ones and a draw of the others.

For Cc1cccc(COCCN2CCN(S(=O)(=O)c3ccccc3)CCC2=O)c1 the results were Rad51 HR inh 4 and Calpain2 inh 14.
Cc1ccccc1OCCSCc1nc2ccccc2[nH]1 was read as PMI act 0.7, PMI act hi M6P 0.9, Rad51 HR inh -10, Calpain2 inh 32 and HMGR II inh -6.
CN(C)S(=O)(=O)c1cccc(NC(=O)Cn2cc(C(F)(F)F)cc(Cl)c2=O)c1 was read as PMI act 1, PMI act hi M6P 0.9, Rad51 HR inh -2, Calpain2 inh -15 and HMGR II inh 16*.
O=C(N/N=C/c1ccccc1C(=O)O)c1cc(-c2ccc3c4c(cccc24)CC3)n[nH]1 was read as PMI act 1, PMI act hi M6P 0.9, Rad51 HR inh 12, Calpain2 inh 12 and HMGR II inh 13*.
O=C(/C=C/c1cccs1)N1CCN(c2ccc(O)cc2)CC1 was read as PMI act 0.9, PMI act hi M6P 0.5, Rad51 HR inh 41*, Calpain2 inh 3 and HMGR II inh -3.
`O=C1c2ccccc2C(=O)N1CCCCSc1nc2ccccc2c(=O)n1CCCN1CCOCC1` gave PMI act 0.8, PMI act hi M6P 0.9, Rad51 HR inh -7, Calpain2 inh 11 and HMGR II inh 2.
For O=C(NC(Cc1ccccc1)C(=O)O)/C(=C/c1ccc(F)cc1)NC(=O)c1ccccc1 (stereo not given) the results were PMI act 1, PMI act hi M6P 1.1, Rad51 HR inh 3, Calpain2 inh -12 and HMGR II inh -2.
`O=C(CN1C(=O)/C(=C2\SC(=S)N(C3CCS(=O)(=O)C3)C2=O)c2ccccc21)Nc1ccccc1` (stereo not given) gave PMI act 0.8, PMI act hi M6P 0.9, Rad51 HR inh -1, Calpain2 inh 48 and HMGR II inh -8.
CC(=O)Oc1cc(C(C)C)c(OCCN(C)C)cc1C was read as PMI act 1, PMI act hi M6P 0.9, Rad51 HR inh -7, Calpain2 inh -8 and HMGR II inh 9.7*.
Screening Nc1nonc1C(=O)NCCNCc1cc(Br)ccc1OCc1ccccc1F returned PMI act 0.9, PMI act hi M6P 1, Rad51 HR inh 2, Calpain2 inh 75* and HMGR II inh 2.
CCOC(=O)C1(C(=O)OCC)CC1c1ccccc1 (stereo not given) was read as PMI act 0.9, PMI act hi M6P 0.9, Rad51 HR inh 58*, Calpain2 inh 2 and HMGR II inh 2.
COC(=O)C(NC(=O)c1cccnc1Cl)C(C)C (stereo not given) was read as Calpain2 inh -27.
For O=C(CCSCc1ccccc1Cl)NC1CCCCC1 the results were PMI act 0.9, PMI act hi M6P 0.9, Rad51 HR inh -1, Calpain2 inh 34 and HMGR II inh -3.
CCOC(=O)C(=CNc1ccc(C)cc1C)C(=O)OCC was read as PMI act 0.9, PMI act hi M6P 0.9, Rad51 HR inh 6, Calpain2 inh 30 and HMGR II inh -7.
`COc1ccc(N2CCN(c3nc(NC(C)(C)C)nc(N4CCCCC4)n3)CC2)cc1` gave PMI act 0.8, PMI act hi M6P 0.9, Calpain2 inh 65* and HMGR II inh -4.
For COc1ccc(/C=C(/NC(=O)c2cccc([N+](=O)[O-])c2)C(=O)O)cc1 the results were PMI act 1.7, PMI act hi M6P 2*, Rad51 HR inh 3, Calpain2 inh -34 and HMGR II inh 0.
For CC(=O)Nc1ccc(Nc2ccc(S(=O)(=O)C(F)(F)F)cc2[N+](=O)[O-])cc1 the results were PMI act 0.8, PMI act hi M6P 0.9, Rad51 HR inh -2, Calpain2 inh 55* and HMGR II inh -7.
